Data as given in ChEMBL document CHEMBL4825671, “Design, synthesis and biological evaluation of novel FXIa inhibitors with 2-phenyl-1H-imidazole-5-carboxamide moiety as P1 fragment” (Eur J Med Chem, 2021).
pKi: −log10 of the molar value.

What was measured:
[1] = target: T1, Coagulation factor XI (Homo sapiens, UniProt P03951); experiment: Binding affinity to coagulation factor 11a (unknown origin) assessed as inhibition constant using (p-Glu-Pro-Arg-pNa,HCl) as substrate preincubated for 5 mins followed by substrate addition and measured after 10 mins
[2] = target: T1, Coagulation factor XI; experiment: Inhibition of coagulation factor 11a (unknown origin) at 100 uM using (p-Glu-Pro-Arg-pNa,HCl) as substrate preincubated for 5 mins followed by substrate addition and measured after 10 mins relative to control; settings: time 15.0 min
[3] = tested on: Oryctolagus cuniculus; experiment: Antithrombotic activity in New Zealand White rabbit model of AV-shunt induced thrombosis assessed as reduction in thrombosis weight by measuring inhibition of thrombosis formation at 2.5 mg/kg, administered as iv bolus dose and subsequently followed by 4 mg/kg/hr as iv infusion relative to control; type: functional
Outline: (§1)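 Male New Zealand White rabbits under urethane anesthesia (1.25 g/kg). A control-period AV shunt gave the baseline thrombus wet weight, found by subtraction. The compound in saline vehicle was then given as an IV bolus followed by continuous IV infusion via the jugular vein. A new AV shunt ran for 40 min. Result is % inhibition of thrombus formation, treatment versus control period. Three rabbits per group.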

[4] = species: Homo sapiens; experiment: Selectivity ratio of Ki for plasma kallikrein (unknown origin) to Ki for coagulation factor 11a (unknown origin)
[5] = species: Homo sapiens; experiment: Competitive inhibition of coagulation factor 11a (unknown origin) assessed as Km at 0.02 uM using varying levels (p-Glu-Pro-Arg-pNa,HCl) as substrate by Lineweaver-Burk plot analysis
Outline: (§2)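 Same FXIa assay (37 °C, 5 min preincubation, 405 nm read), run at four substrate levels with final concentrations of 42.5, 85, 170 and 340. Km and Vmax were taken from a Lineweaver-Burk plot using the Michaelis-Menten relationship.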

[6] = species: Homo sapiens; experiment: Competitive inhibition of coagulation factor 11a (unknown origin) assessed as Km at 0.04 uM using varying levels (p-Glu-Pro-Arg-pNa,HCl) as substrate by Lineweaver-Burk plot analysis; outline: as §2
[7] = species: Homo sapiens; experiment: Competitive inhibition of coagulation factor 11a (unknown origin) assessed as Vmax at 0.005 to 0.04 uM using varying levels (p-Glu-Pro-Arg-pNa,HCl) as substrate by Lineweaver-Burk plot analysis; settings: dose 0.005-0.04 µM; outline: as §2
[8] = Binding affinity to thrombin (unknown origin) assessed as inhibition constant using H-D-Phe-Pip-Arg-pNA,2HCl as substrate preincubated for 10 mins followed by substrate addition; set-up: species or system Homo sapiens
Outline: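 Thrombin was preincubated with compound or blank buffer at 25 °C for 10 min. Chromogenic substrate was added and absorbance read at 405 nm. Compounds came from DMSO stocks (10 mM) diluted in assay buffer. IC50 was derived from a concentration range.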

[9] = species: Homo sapiens; experiment: Selectivity ratio of Ki for coagulation factor 7a (unknown origin) to Ki for coagulation factor 11a (unknown origin)
[10] = species: Homo sapiens; experiment: Competitive inhibition of coagulation factor 11a (unknown origin) assessed as Km at 0.005 uM using varying levels (p-Glu-Pro-Arg-pNa,HCl) as substrate by Lineweaver-Burk plot analysis; outline: as §2
[11] = species: Homo sapiens; experiment: Competitive inhibition of coagulation factor 11a (unknown origin) using varying levels (p-Glu-Pro-Arg-pNa,HCl) as substrate by Lineweaver-Burk plot analysis; settings: dose 0.005-0.04 µM; outline: as §2
[12] = target: Coagulation factor X (Homo sapiens, UniProt P00742); experiment: Binding affinity to coagulation factor 10a (unknown origin) assessed as inhibition constant using CH3OCO-D-CHA-Gly-Arg-pNA,ACOH as substrate preincubated for 10 mins followed by substrate addition
Outline: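 FXa was preincubated with compound or blank buffer at 25 °C for 10 min. Chromogenic substrate was added and absorbance read at 405 nm. Compounds came from DMSO stocks (10 mM) diluted in assay buffer. IC50 was derived from a concentration range.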

[13] = target: T2, Coagulation factor VII (Homo sapiens, UniProt P08709); experiment: Binding affinity to coagulation factor 7a (unknown origin) assessed as inhibition constant using CH3SO2-D-CHA-But-Arg-pNA,ACOH as substrate preincubated for 10 mins followed by substrate addition and further incubated for 10 mins
T2 sequence (P08709 whole entry): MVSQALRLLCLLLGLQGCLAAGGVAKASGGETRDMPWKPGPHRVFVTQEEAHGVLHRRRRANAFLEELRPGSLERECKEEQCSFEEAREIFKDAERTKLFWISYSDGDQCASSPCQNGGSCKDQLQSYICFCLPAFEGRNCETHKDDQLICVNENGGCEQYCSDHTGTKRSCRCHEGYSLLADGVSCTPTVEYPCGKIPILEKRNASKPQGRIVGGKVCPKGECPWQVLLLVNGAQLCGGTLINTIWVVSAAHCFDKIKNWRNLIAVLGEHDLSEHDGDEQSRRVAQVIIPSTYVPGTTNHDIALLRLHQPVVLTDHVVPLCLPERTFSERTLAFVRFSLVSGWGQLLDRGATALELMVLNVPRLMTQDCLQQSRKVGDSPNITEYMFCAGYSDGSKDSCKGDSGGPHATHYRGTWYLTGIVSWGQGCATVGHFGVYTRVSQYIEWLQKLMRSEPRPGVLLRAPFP
Outline: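 FVIIa was preincubated with compound or blank buffer at 37 °C for 10 min. Chromogenic substrate was added and absorbance read at 405 nm. Compounds came from DMSO stocks (10 mM) diluted in assay buffer. IC50 was derived from a concentration range.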

[14] = tested on: Oryctolagus cuniculus; experiment: Antithrombotic activity in New Zealand White rabbit model of AV-shunt induced thrombosis assessed as reduction in thrombosis weight by measuring inhibition of thrombosis formation at 5 mg/kg, administered as iv bolus dose and subsequently followed by 8 mg/kg/hr as iv infusion relative to control; type: functional; outline: as §1
[15] = tested on: Oryctolagus cuniculus; experiment: Antithrombotic activity in New Zealand White rabbit model of AV-shunt induced thrombosis assessed as reduction in thrombosis weight by measuring inhibition of thrombosis formation at 0.5 mg/kg, administered as iv bolus dose and subsequently followed by 0.8 mg/kg/hr as iv infusion relative to control; type: functional; outline: as §1
[16] = species: Homo sapiens; experiment: Selectivity ratio of Ki for coagulation factor 10a (unknown origin) to Ki for coagulation factor 11a (unknown origin)
[17] = target: Plasma kallikrein (Homo sapiens, UniProt P03952); experiment: Binding affinity to plasma kallikrein (unknown origin) assessed as inhibition constant using D-Pro-Phe,Arg,pNa,2HCl as substrate preincubated for 15 mins followed by substrate addition
[18] = species: Homo sapiens; experiment: Competitive inhibition of coagulation factor 11a (unknown origin) assessed as Km at 0.01 uM using varying levels (p-Glu-Pro-Arg-pNa,HCl) as substrate by Lineweaver-Burk plot analysis; outline: as §2
[19] = species: Homo sapiens; experiment: Selectivity ratio of Ki for thrombin (unknown origin) to Ki for coagulation factor 11a (unknown origin)
[20] = target: T1, Coagulation factor XI; experiment: Inhibition of coagulation factor 11a (unknown origin) at 500 uM using (p-Glu-Pro-Arg-pNa,HCl) as substrate preincubated for 5 mins followed by substrate addition and measured after 10 mins relative to control; settings: time 15.0 min

T1 sequence (P03951 19-387 limits assumed): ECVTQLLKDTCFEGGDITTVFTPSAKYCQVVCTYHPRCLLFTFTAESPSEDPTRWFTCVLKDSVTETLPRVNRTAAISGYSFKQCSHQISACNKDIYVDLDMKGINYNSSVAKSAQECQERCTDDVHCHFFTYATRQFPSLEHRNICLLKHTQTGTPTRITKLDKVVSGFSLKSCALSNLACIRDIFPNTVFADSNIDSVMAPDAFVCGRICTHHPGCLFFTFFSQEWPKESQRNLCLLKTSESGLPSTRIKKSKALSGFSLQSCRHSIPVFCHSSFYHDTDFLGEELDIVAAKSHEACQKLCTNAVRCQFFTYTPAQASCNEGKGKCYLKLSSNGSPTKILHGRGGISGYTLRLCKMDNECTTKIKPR
T1 sequence (P03951 388-625 limits assumed): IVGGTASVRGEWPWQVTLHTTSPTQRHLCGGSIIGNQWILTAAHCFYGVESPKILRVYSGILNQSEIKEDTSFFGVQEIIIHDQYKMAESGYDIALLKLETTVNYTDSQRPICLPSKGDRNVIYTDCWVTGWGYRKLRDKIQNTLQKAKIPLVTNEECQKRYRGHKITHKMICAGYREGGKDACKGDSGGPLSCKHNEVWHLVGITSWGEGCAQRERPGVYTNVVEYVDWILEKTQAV
Sequence of Plasma kallikrein (P03952 20-390 limits assumed): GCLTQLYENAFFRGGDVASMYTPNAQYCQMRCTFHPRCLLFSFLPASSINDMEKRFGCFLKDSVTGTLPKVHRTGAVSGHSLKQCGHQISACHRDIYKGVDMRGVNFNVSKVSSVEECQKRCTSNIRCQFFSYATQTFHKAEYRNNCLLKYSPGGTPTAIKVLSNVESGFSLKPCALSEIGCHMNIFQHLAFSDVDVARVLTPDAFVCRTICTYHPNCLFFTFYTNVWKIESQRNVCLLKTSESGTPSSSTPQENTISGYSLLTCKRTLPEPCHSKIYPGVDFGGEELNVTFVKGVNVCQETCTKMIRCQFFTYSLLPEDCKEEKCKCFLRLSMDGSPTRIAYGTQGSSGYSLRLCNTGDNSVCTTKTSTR
Sequence of Plasma kallikrein (P03952 391-638 limits assumed): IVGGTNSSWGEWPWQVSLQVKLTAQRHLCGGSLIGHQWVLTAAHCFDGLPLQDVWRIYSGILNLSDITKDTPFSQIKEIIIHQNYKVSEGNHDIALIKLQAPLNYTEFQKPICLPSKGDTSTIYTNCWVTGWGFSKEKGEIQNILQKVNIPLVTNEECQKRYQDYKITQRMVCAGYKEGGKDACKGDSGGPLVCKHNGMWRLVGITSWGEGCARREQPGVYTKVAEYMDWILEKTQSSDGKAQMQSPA
Sequence of Coagulation factor X (P00742 41-179 limits assumed): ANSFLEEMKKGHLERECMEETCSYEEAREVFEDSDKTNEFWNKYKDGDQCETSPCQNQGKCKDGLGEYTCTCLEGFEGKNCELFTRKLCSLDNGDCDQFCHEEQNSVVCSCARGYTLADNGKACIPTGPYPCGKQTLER
Sequence of Coagulation factor X (P00742 235-488 limits assumed): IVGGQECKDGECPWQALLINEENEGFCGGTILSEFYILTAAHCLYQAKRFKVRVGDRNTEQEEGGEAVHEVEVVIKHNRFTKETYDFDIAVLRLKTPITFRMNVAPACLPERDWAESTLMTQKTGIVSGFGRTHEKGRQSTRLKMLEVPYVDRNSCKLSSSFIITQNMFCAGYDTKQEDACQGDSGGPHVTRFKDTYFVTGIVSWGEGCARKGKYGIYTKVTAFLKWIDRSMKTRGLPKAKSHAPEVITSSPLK

SMILES	pKi [1]	further results
Cc1nc(-c2ccccc2)n(O)c1C(=O)N[C@@H](Cc1ccccc1)C(=O)Nc1ccc(C(=O)O)cc1	< 4.00	–
Cc1nc(-c2cccc(Cl)c2F)n(O)c1C(=O)N[C@@H](Cc1ccc(NC(=O)CC(C)C)cc1)C(=O)Nc1ccc2[nH]c(C(=O)O)cc2c1	7.59	–
Cc1nc(-c2cccc(Cl)c2F)n(O)c1C(=O)N[C@@H](Cc1ccc(N)cc1)C(=O)Nc1ccc2[nH]c(C(=O)O)cc2c1	5.51	–
Cc1nc(-c2ccccc2C#N)n(O)c1C(=O)N[C@@H](Cc1ccccc1)C(=O)Nc1ccc(C(=O)O)cc1	4.72	inhibition [2]: 16.4%
CC(=O)Nc1ccc(C[C@H](NC(=O)c2c(C)nc(-c3cccc(Cl)c3F)n2O)C(=O)Nc2ccc3[nH]c(C(=O)O)cc3c2)cc1	6.41	–
Cc1nc(-c2ccc(OCC(C)C)c(C#N)c2)n(O)c1C(=O)O	< 3.30	inhibition [20]: 29.8%
COc1ccc(-c2nc(C)c(C(=O)O)n2O)cc1C#N	3.61	–
Cc1nc(-c2cccc(C#N)c2)n(O)c1C(=O)N[C@@H](Cc1ccccc1)C(=O)Nc1ccc(C(=O)O)cc1	4.62	–
Cc1nc(-c2cccc(Cl)c2)n(O)c1C(=O)N[C@@H](Cc1ccccc1)C(=O)Nc1ccc(C(=O)O)cc1	4.84	–
Cc1nc(-c2cccc(Cl)c2F)n(O)c1C(=O)N[C@@H](Cc1ccccc1)C(=O)Nc1ccc(CC(=O)O)cc1	5.16	–
Cc1nc(-c2cccc(Cl)c2F)n(O)c1C(=O)N[C@@H](Cc1ccc(NC(=O)c2ncccn2)cc1)C(=O)Nc1ccc2[nH]c(C(=O)O)cc2c1	7.09	–
Cc1nc(-c2ccc(Cl)cc2)n(O)c1C(=O)N[C@@H](Cc1ccccc1)C(=O)Nc1ccc(C(=O)O)cc1	< 4.00	inhibition [2]: 22.5%
CC#CC(=O)Nc1ccc(C[C@H](NC(=O)c2c(C)nc(-c3cccc(Cl)c3F)n2O)C(=O)Nc2ccc3[nH]c(C(=O)O)cc3c2)cc1	7.51	–
Cc1nc(-c2cccc(Cl)c2F)n(C)c1C(=O)N[C@@H](Cc1ccccc1)C(=O)Nc1ccc(C(=O)O)cc1	4.65	–
Cc1nc(-c2cccc(Cl)c2F)n(O)c1C(=O)N[C@@H](Cc1ccc(Cl)cc1)C(=O)Nc1ccc2[nH]c(C(=O)O)cc2c1	6.45	–
NC[C@H]1CC[C@H](C(=O)N[C@@H](Cc2ccccc2)c2nc(-c3ccc4c(N)n[nH]c4c3)c(Cl)[nH]2)CC1	8.82	inhibition (INH) [15]: 59.26%
C#CC(=O)Nc1ccc(C[C@H](NC(=O)c2c(C)nc(-c3cccc(Cl)c3F)n2O)C(=O)Nc2ccc3[nH]c(C(=O)O)cc3c2)cc1	7.28	–
Cc1nc(-c2ccc(C#N)cc2)n(O)c1C(=O)N[C@@H](Cc1ccccc1)C(=O)Nc1ccc(C(=O)O)cc1	< 4.00	inhibition [2]: 0%

Now from value to molecule, other results behind:

pKi [1]	SMILES	further results
< 4.00	Cc1nc(-c2ccccc2Cl)n(O)c1C(=O)N[C@@H](Cc1ccccc1)C(=O)Nc1ccc(C(=O)O)cc1	inhibition [2]: 34.1%
6.02	Cc1nc(-c2cccc(Cl)c2F)n(O)c1C(=O)N[C@@H](Cc1ccc(Br)cc1)C(=O)Nc1ccc2[nH]c(C(=O)O)cc2c1	–
7.65	Cc1nc(-c2cccc(Cl)c2F)n(O)c1C(=O)N[C@@H](Cc1ccc(NC(=O)C2CCC2)cc1)C(=O)Nc1ccc2[nH]c(C(=O)O)cc2c1	–
8.05	Cc1nc(-c2cccc(Cl)c2F)n(O)c1C(=O)N[C@@H](Cc1ccc(NC(=O)C2CC2C)cc1)C(=O)Nc1ccc2[nH]c(C(=O)O)cc2c1 (stereo not given in full)	inhibition (INH) [3]: 42.67%; Ratio Ki [4]: 21.3; Km [5]: 89.9 µM; Km [6]: 128 µM; Vmax [7]: 0.17 µM/min; pKi [8]: < 4.90; Ratio Ki [9]: > 400; Km [10]: 45.5 µM; inhibition [11]: Dose-Dependent Effect; pKi [12]: < 5.10; pKi [13]: 5.38; inhibition (INH) [14]: 51.04%; inhibition (INH) [15]: 26.8%; Ratio Ki [16]: > 400; pKi [17]: 6.72; Km [18]: 60.3 µM; Ratio Ki [19]: > 400
6.81	Cc1nc(-c2cccc(Cl)c2F)n(O)c1C(=O)N[C@@H](Cc1ccc(NC(=O)C(C)C)cc1)C(=O)Nc1ccc2[nH]c(C(=O)O)cc2c1	–
3.64	Cc1nc(-c2ccc(O)c(C#N)c2)n(O)c1C(=O)O	–
4.93	Cc1nc(-c2cccc(Cl)c2F)n(O)c1C(=O)N[C@@H](Cc1ccccc1)C(=O)Nc1ccc(C(=O)O)cc1	–
< 4.00	COn1c(-c2cccc(Cl)c2F)nc(C)c1C(=O)N[C@@H](Cc1ccccc1)C(=O)Nc1ccc(C(=O)O)cc1	inhibition [2]: 0%
4.58	Cc1nc(-c2cccc(Cl)c2F)[nH]c1C(=O)N[C@@H](Cc1ccccc1)C(=O)Nc1ccc(C(=O)O)cc1	–
6.44	Cc1nc(-c2cccc(Cl)c2F)n(O)c1C(=O)N[C@@H](Cc1ccc(NC(=O)c2ccccc2)cc1)C(=O)Nc1ccc2[nH]c(C(=O)O)cc2c1	–
6.59	Cc1nc(-c2cccc(Cl)c2F)n(O)c1C(=O)N[C@@H](Cc1ccc(NC(=O)C2CC2)cc1)C(=O)Nc1ccc2[nH]c(C(=O)O)cc2c1	–
5.55	Cc1nc(-c2cccc(Cl)c2F)n(O)c1C(=O)N[C@@H](Cc1ccccc1)C(=O)Nc1ccc2[nH]c(C(=O)O)cc2c1	–
7.47	Cc1nc(-c2cccc(Cl)c2F)n(O)c1C(=O)N[C@@H](Cc1ccc(NC(=O)C2CCCC2)cc1)C(=O)Nc1ccc2[nH]c(C(=O)O)cc2c1	–
5.14	Cc1nc(-c2cccc(Cl)c2F)n(O)c1C(=O)N[C@@H](Cc1ccc([N+](=O)[O-])cc1)C(=O)Nc1ccc2[nH]c(C(=O)O)cc2c1	–
3.92	Cc1nc(-c2cccc(C#N)c2)n(O)c1C(=O)O	–
6.31	Cc1nc(-c2cccc(Cl)c2F)n(O)c1C(=O)N[C@@H](Cc1ccc(F)cc1)C(=O)Nc1ccc2[nH]c(C(=O)O)cc2c1	–
7.25	Cc1nc(-c2cccc(Cl)c2F)n(O)c1C(=O)N[C@@H](Cc1ccc(NC(=O)C2CCCCC2)cc1)C(=O)Nc1ccc2[nH]c(C(=O)O)cc2c1	–
6.81	Cc1nc(-c2cccc(Cl)c2F)n(O)c1C(=O)N[C@@H](Cc1ccc(NC(=O)c2ccccn2)cc1)C(=O)Nc1ccc2[nH]c(C(=O)O)cc2c1	–
